Assay results reported in ChEMBL document CHEMBL3232810, “Synthesis, biological evaluation and 3D-QSAR studies of new chalcone derivatives as inhibitors of human P-glycoprotein” (Bioorg Med Chem, 2014).

Target: ATP-dependent translocase ABCB1 (Homo sapiens, UniProt P08183)
Test: Inhibition of P-gp-mediated daunorubicin efflux in human CCRF-CEM/VCR1000 cells measured within 1 hr by FACS flow cytometry
Method in brief: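 CCRF vcr1000 cells kept in RPMI 1640 with 10% FCS and 1000 ng/mL vincristine; vincristine washed out 1 week before use. Cells at 1×10⁶/mL were preloaded with daunorubicin (3 µmol/L final), 30 min, 37 °C. After pelleting they were resuspended in warm medium with inhibitor, eight concentrations (1:3 serial), top 20–200 µM. Aliquots at 0, 60, 120, 180 and 240 s went into ice-cold stop solution (5 µmol/L GPV31 final). Initial efflux rates came from linear regression, and IC50 from a Hill-equation fit of rate versus concentration.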

ATP-dependent translocase ABCB1, sequence (P08183 whole entry): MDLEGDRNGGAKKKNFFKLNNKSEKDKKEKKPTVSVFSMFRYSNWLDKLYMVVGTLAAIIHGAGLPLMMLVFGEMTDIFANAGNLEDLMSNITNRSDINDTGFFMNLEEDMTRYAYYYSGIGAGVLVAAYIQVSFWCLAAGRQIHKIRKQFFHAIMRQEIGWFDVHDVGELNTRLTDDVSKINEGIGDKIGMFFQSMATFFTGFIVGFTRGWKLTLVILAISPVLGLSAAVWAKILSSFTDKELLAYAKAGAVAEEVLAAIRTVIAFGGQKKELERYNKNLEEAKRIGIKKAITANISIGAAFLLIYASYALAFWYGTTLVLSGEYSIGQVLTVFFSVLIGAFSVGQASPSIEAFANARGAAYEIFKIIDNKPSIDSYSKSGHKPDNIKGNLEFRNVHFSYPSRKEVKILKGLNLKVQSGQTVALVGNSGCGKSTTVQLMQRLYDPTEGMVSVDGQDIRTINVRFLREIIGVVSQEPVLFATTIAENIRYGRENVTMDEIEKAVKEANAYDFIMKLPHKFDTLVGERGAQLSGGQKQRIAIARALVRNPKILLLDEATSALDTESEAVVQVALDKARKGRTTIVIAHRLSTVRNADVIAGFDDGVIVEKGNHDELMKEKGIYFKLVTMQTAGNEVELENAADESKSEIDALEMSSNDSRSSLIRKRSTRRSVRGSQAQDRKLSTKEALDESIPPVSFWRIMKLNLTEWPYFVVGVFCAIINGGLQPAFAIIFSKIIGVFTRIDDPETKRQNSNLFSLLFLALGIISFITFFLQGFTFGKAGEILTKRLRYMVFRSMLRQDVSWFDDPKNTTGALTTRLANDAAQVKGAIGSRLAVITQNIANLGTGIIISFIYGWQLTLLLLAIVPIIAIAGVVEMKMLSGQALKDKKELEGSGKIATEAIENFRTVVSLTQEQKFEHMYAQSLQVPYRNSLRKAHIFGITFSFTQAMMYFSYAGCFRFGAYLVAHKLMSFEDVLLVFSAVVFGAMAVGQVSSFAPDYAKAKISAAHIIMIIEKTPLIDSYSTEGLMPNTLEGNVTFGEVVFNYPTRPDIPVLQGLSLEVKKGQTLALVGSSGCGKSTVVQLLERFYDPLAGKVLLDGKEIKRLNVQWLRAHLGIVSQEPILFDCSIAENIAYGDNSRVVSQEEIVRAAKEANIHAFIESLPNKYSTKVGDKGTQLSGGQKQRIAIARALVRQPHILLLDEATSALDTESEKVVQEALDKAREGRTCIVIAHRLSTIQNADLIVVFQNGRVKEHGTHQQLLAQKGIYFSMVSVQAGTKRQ

SMILES | IC50 [µM]
COc1ccc2c(c1)CC/C(=C\C=C\c1cc(OC)c(OC)c(OC)c1)C2=O | 1.74
COc1ccccc1C(=O)/C=C/c1c(C)cc(C)cc1C | 8.51
COc1ccc(C(=O)/C=C/c2ccc(OC)c3ccccc23)cc1OC | 2.75
COc1ccccc1/C=C/C=C/C(=O)c1cc(OC)c(OC)c(OC)c1 | 1.38
COc1ccccc1/C=C/C=C/C(=O)c1cc(OC)c(O)c(OC)c1 | 12
COc1ccc2c(c1)CC/C(=C\c1ccc3ccccc3c1)C2=O | 3.55
COc1cc(/C=C/C=C2\Cc3ccc(OC)c(OC)c3C2=O)cc(OC)c1OC | 2.63
COc1cc(/C=C/C=C2\Cc3ccc(OC)c(OC)c3C2=O)ccc1O | 2.33
COc1ccc2c(c1)C/C(=C\C=C\c1ccccc1OC)C2=O | 3.89
COc1cc(C(=O)/C=C/c2ccc(C(=O)O)cc2)cc(OC)c1OC | 141
COC(=O)C1=C(O)/C(=C/C=C/c2ccccc2OC)CCC1 | 20.4

The next compounds have a lower IC50 than those just listed; values first:

IC50 [µM] | SMILES
1.15 | COc1ccc2c(c1)C(=O)/C(=C/C=C/c1cc(OC)c(OC)c(OC)c1)C2
0.87 | COc1cc(C(=O)/C=C/C=C/c2ccccc2SC)cc(OC)c1OC
0.65 | COc1cc(C(=O)/C=C/c2ccccc2SC)cc(OC)c1OC
0.14 | COc1cc2c(cc1OC)C(=O)/C(=C/C=C/c1cc(OC)c(OC)c(OC)c1)CC2
0.14 | COc1ccc(C(=O)/C=C/c2cccc(/C=C/C(=O)c3ccc(OC)c(OC)c3)c2)cc1OC
0.14 | COc1cc(/C=C/C(=O)c2cccc(C(=O)/C=C/c3cc(OC)c(OC)c(OC)c3)c2)cc(OC)c1OC
0.13 | COc1cc2c(cc1OC)C(=O)/C(=C/c1ccc(N(C)C)cc1)C2
0.12 | COc1cc(C(=O)/C=C/c2cccc(/C=C/C(=O)c3cc(OC)c(OC)c(OC)c3)c2)cc(OC)c1OC
0.06 | COc1cc(/C=C/C=C/C(=O)c2cccc(C(=O)/C=C/C=C/c3cc(OC)c(OC)c(OC)c3)c2)cc(OC)c1OC
0.04 | COc1cc2c(cc1OC)C(=O)/C(=C/C=C/c1ccc(N(C)C)cc1)C2
